ChEMBL document CHEMBL3046654, “Penoxsulam--structure-activity relationships of triazolopyrimidine sulfonamides” (Bioorg Med Chem, 2009)

System: Setaria faberi
Experiment: Post-emergence herbicidal activity against Setaria faberi (Giant Foxtail) compound treated as foliar application measured after 2 weeks
Type: functional
Settings: not given
How it was run: (§1)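 Greenhouse post-emergence foliar screen in 64 cm² pots. Seed treatments were used on some species to aid germination. Plants were grown 7–21 days at 23–29 °C day/22–28 °C night under a 15 h photoperiod. Sprayed at 2–12 cm height and the 1–4 true leaf stage.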

SMILES	GR80 [ppm]
COc1ncc(F)c2nc(NS(=O)(=O)c3c(Cl)cccc3Cl)nn12	>125
COc1cccc(C(F)(F)F)c1S(=O)(=O)Nc1nc2c(OC)cnc(OC)n2n1	1
COc1cnc(OC)n2nc(NS(=O)(=O)c3cc(Cl)cc(Cl)c3)nc12	>1000
COc1cc2nc(NS(=O)(=O)c3c(Cl)cccc3Cl)nn2c(OC)n1	>1000
COc1ccccc1S(=O)(=O)Nc1nc2c(OC)cnc(OC)n2n1	1

System: Sorghum halepense
Experiment: Post-emergence herbicidal activity against Sorghum halepense (Johnson grass) compound treated as foliar application measured after 2 weeks
Type: functional
Settings: not given
How it was run: as §1

SMILES	GR80 [ppm]
COc1ncc(F)c2nc(NS(=O)(=O)c3c(Cl)cccc3Cl)nn12	>125
COc1cccc(C(F)(F)F)c1S(=O)(=O)Nc1nc2c(OC)cnc(OC)n2n1	1
COc1cnc(OC)n2nc(NS(=O)(=O)c3cc(Cl)cc(Cl)c3)nc12	>1000
COc1cc2nc(NS(=O)(=O)c3c(Cl)cccc3Cl)nn2c(OC)n1	>1000
COc1ccccc1S(=O)(=O)Nc1nc2c(OC)cnc(OC)n2n1	1

System: Avena fatua
Experiment: Post-emergence herbicidal activity against Avena fatua compound treated as foliar application measured after 2 weeks
Type: functional
Settings: not given
How it was run: as §1

SMILES	GR80 [ppm]
COc1ncc(F)c2nc(NS(=O)(=O)c3c(Cl)cccc3Cl)nn12	>125
COc1cccc(C(F)(F)F)c1S(=O)(=O)Nc1nc2c(OC)cnc(OC)n2n1	1
COc1cnc(OC)n2nc(NS(=O)(=O)c3cc(Cl)cc(Cl)c3)nc12	>1000
COc1cc2nc(NS(=O)(=O)c3c(Cl)cccc3Cl)nn2c(OC)n1	>1000
COc1ccccc1S(=O)(=O)Nc1nc2c(OC)cnc(OC)n2n1	1

System: Abutilon theophrasti
Experiment: Post-emergence herbicidal activity against Abutilon theophrasti (velvetleaf) compound treated as foliar application measured after 2 weeks
Type: functional
Settings: not given
How it was run: as §1

SMILES	GR80 [ppm]
COc1ncc(F)c2nc(NS(=O)(=O)c3c(Cl)cccc3Cl)nn12	19
COc1cccc(C(F)(F)F)c1S(=O)(=O)Nc1nc2c(OC)cnc(OC)n2n1	<0.2
COc1cnc(OC)n2nc(NS(=O)(=O)c3cc(Cl)cc(Cl)c3)nc12	126
COc1cc2nc(NS(=O)(=O)c3c(Cl)cccc3Cl)nn2c(OC)n1	>1000
COc1ccccc1S(=O)(=O)Nc1nc2c(OC)cnc(OC)n2n1	1

System: Ipomoea hederacea
Experiment: Post-emergence herbicidal activity against Ipomoea hederacea (ivy-leaved morning glory) compound treated as foliar application measured after 2 weeks
Type: functional
Settings: not given
How it was run: as §1

SMILES	GR80 [ppm]
COc1ncc(F)c2nc(NS(=O)(=O)c3c(Cl)cccc3Cl)nn12	19
COc1cccc(C(F)(F)F)c1S(=O)(=O)Nc1nc2c(OC)cnc(OC)n2n1	<0.2
COc1cnc(OC)n2nc(NS(=O)(=O)c3cc(Cl)cc(Cl)c3)nc12	126
COc1cc2nc(NS(=O)(=O)c3c(Cl)cccc3Cl)nn2c(OC)n1	>1000
COc1ccccc1S(=O)(=O)Nc1nc2c(OC)cnc(OC)n2n1	1

System: Veronica hederifolia
Experiment: Post-emergence herbicidal activity against Veronica hederifolia compound treated as foliar application measured after 2 weeks
Type: functional
Settings: not given
How it was run: as §1

SMILES	GR80 [ppm]
COc1ncc(F)c2nc(NS(=O)(=O)c3c(Cl)cccc3Cl)nn12	19
COc1cccc(C(F)(F)F)c1S(=O)(=O)Nc1nc2c(OC)cnc(OC)n2n1	<0.2
COc1cnc(OC)n2nc(NS(=O)(=O)c3cc(Cl)cc(Cl)c3)nc12	126
COc1cc2nc(NS(=O)(=O)c3c(Cl)cccc3Cl)nn2c(OC)n1	>1000
COc1ccccc1S(=O)(=O)Nc1nc2c(OC)cnc(OC)n2n1	1

System: Datura stramonium
Experiment: Post-emergence herbicidal activity against Datura stramonium compound treated as foliar application measured after 2 weeks
Type: functional
Settings: not given
How it was run: as §1

SMILES	GR80 [ppm]
COc1ncc(F)c2nc(NS(=O)(=O)c3c(Cl)cccc3Cl)nn12	19
COc1cccc(C(F)(F)F)c1S(=O)(=O)Nc1nc2c(OC)cnc(OC)n2n1	<0.2
COc1cnc(OC)n2nc(NS(=O)(=O)c3cc(Cl)cc(Cl)c3)nc12	126
COc1cc2nc(NS(=O)(=O)c3c(Cl)cccc3Cl)nn2c(OC)n1	>1000
COc1ccccc1S(=O)(=O)Nc1nc2c(OC)cnc(OC)n2n1	1

System: Helianthus
Experiment: Post-emergence herbicidal activity against Helianthus spp. compound treated as foliar application measured after 2 weeks
Type: functional
Settings: not given
How it was run: as §1

SMILES	GR80 [ppm]
COc1ncc(F)c2nc(NS(=O)(=O)c3c(Cl)cccc3Cl)nn12	19
COc1cccc(C(F)(F)F)c1S(=O)(=O)Nc1nc2c(OC)cnc(OC)n2n1	<0.2
COc1cnc(OC)n2nc(NS(=O)(=O)c3cc(Cl)cc(Cl)c3)nc12	126
COc1cc2nc(NS(=O)(=O)c3c(Cl)cccc3Cl)nn2c(OC)n1	>1000
COc1ccccc1S(=O)(=O)Nc1nc2c(OC)cnc(OC)n2n1	1

System: Fallopia convolvulus
Experiment: Post-emergence herbicidal activity against Fallopia convolvulus compound treated as foliar application measured after 2 weeks
Type: functional
Settings: not given
How it was run: as §1

SMILES	GR80 [ppm]
COc1ncc(F)c2nc(NS(=O)(=O)c3c(Cl)cccc3Cl)nn12	19
COc1cccc(C(F)(F)F)c1S(=O)(=O)Nc1nc2c(OC)cnc(OC)n2n1	<0.2
COc1cnc(OC)n2nc(NS(=O)(=O)c3cc(Cl)cc(Cl)c3)nc12	126
COc1cc2nc(NS(=O)(=O)c3c(Cl)cccc3Cl)nn2c(OC)n1	>1000
COc1ccccc1S(=O)(=O)Nc1nc2c(OC)cnc(OC)n2n1	1

System: Chenopodium album
Experiment: Post-emergence herbicidal activity against Chenopodium album compound treated as foliar application measured after 2 weeks
Type: functional
Settings: not given
How it was run: as §1

SMILES	GR80 [ppm]
COc1ncc(F)c2nc(NS(=O)(=O)c3c(Cl)cccc3Cl)nn12	19
COc1cccc(C(F)(F)F)c1S(=O)(=O)Nc1nc2c(OC)cnc(OC)n2n1	<0.2
COc1cnc(OC)n2nc(NS(=O)(=O)c3cc(Cl)cc(Cl)c3)nc12	126
COc1cc2nc(NS(=O)(=O)c3c(Cl)cccc3Cl)nn2c(OC)n1	>1000
COc1ccccc1S(=O)(=O)Nc1nc2c(OC)cnc(OC)n2n1	1

System: Amaranthus retroflexus
Experiment: Post-emergence herbicidal activity against Amaranthus retroflexus compound treated as foliar application measured after 2 weeks
Type: functional
Settings: not given
How it was run: as §1

SMILES	GR80 [ppm]
COc1ncc(F)c2nc(NS(=O)(=O)c3c(Cl)cccc3Cl)nn12	19
COc1cccc(C(F)(F)F)c1S(=O)(=O)Nc1nc2c(OC)cnc(OC)n2n1	<0.2
COc1cnc(OC)n2nc(NS(=O)(=O)c3cc(Cl)cc(Cl)c3)nc12	126
COc1cc2nc(NS(=O)(=O)c3c(Cl)cccc3Cl)nn2c(OC)n1	>1000
COc1ccccc1S(=O)(=O)Nc1nc2c(OC)cnc(OC)n2n1	1

System: not listed separately
Experiment: Inhibition of acetolactatae synthase
Settings: read-out: I50
How it was run: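 Barley ALS: etiolated shoots of 5–6 d old Hector Spring barley homogenized at 0–4 °C in 20 mM HEPES pH 7.2, 1 mM EDTA, 5 mM DTT, then 33% (NH4)2SO4 cut. Reaction: 20 mM HEPES pH 7.2, 5 mM MgCl2, 0.25 mM TPP, FAD, 22.5 mM pyruvate, 0.7% DMSO final, 37 °C, 30 min. Acid decarboxylation to acetoin, then creatine/1-naphthol colour read at 530 nm. Reported as I50 (nM).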

SMILES	IC50 [nM]
COc1ncc(F)c2nc(NS(=O)(=O)c3c(Cl)cccc3Cl)nn12	12
COc1cc2nc(NS(=O)(=O)c3c(Cl)cccc3Cl)nn2c(OC)n1	195

System: Digitaria sanguinalis
Experiment: Post-emergence herbicidal activity against Digitaria sanguinalis (hairy crabgrass) compound treated as foliar application measured after 2 weeks
Type: functional
Settings: not given
How it was run: as §1

SMILES	GR80 [ppm]
COc1ncc(F)c2nc(NS(=O)(=O)c3c(Cl)cccc3Cl)nn12	>125
COc1cccc(C(F)(F)F)c1S(=O)(=O)Nc1nc2c(OC)cnc(OC)n2n1	1
COc1cnc(OC)n2nc(NS(=O)(=O)c3cc(Cl)cc(Cl)c3)nc12	>1000
COc1cc2nc(NS(=O)(=O)c3c(Cl)cccc3Cl)nn2c(OC)n1	>1000
COc1ccccc1S(=O)(=O)Nc1nc2c(OC)cnc(OC)n2n1	1

System: Stellaria media
Experiment: Post-emergence herbicidal activity against Stellaria media compound treated as foliar application measured after 2 weeks
Type: functional
Settings: not given
How it was run: as §1

SMILES	GR80 [ppm]
COc1ncc(F)c2nc(NS(=O)(=O)c3c(Cl)cccc3Cl)nn12	19
COc1cccc(C(F)(F)F)c1S(=O)(=O)Nc1nc2c(OC)cnc(OC)n2n1	<0.2
COc1cnc(OC)n2nc(NS(=O)(=O)c3cc(Cl)cc(Cl)c3)nc12	126
COc1cc2nc(NS(=O)(=O)c3c(Cl)cccc3Cl)nn2c(OC)n1	>1000
COc1ccccc1S(=O)(=O)Nc1nc2c(OC)cnc(OC)n2n1	1

System: Ipomoea
Experiment: Post-emergence herbicidal activity against Ipomoea spp. compound treated as foliar application measured after 2 weeks
Type: functional
Settings: not given
How it was run: as §1

SMILES	GR80 [ppm]
COc1ncc(F)c2nc(NS(=O)(=O)c3c(Cl)cccc3Cl)nn12	19
COc1cccc(C(F)(F)F)c1S(=O)(=O)Nc1nc2c(OC)cnc(OC)n2n1	<0.2
COc1cnc(OC)n2nc(NS(=O)(=O)c3cc(Cl)cc(Cl)c3)nc12	126
COc1cc2nc(NS(=O)(=O)c3c(Cl)cccc3Cl)nn2c(OC)n1	>1000
COc1ccccc1S(=O)(=O)Nc1nc2c(OC)cnc(OC)n2n1	1

System: Oryza sativa
Experiment: Phytotoxicity against Oryza sativa (rice)
Type: organism-based
Settings: in vivo

SMILES	GR20 [ppm]
COc1ncc(F)c2nc(NS(=O)(=O)c3c(Cl)cccc3Cl)nn12	> 125
COc1cccc(C(F)(F)F)c1S(=O)(=O)Nc1nc2c(OC)cnc(OC)n2n1	2
COc1cnc(OC)n2nc(NS(=O)(=O)c3cc(Cl)cc(Cl)c3)nc12	62
COc1cc2nc(NS(=O)(=O)c3c(Cl)cccc3Cl)nn2c(OC)n1	> 1000
COc1ccccc1S(=O)(=O)Nc1nc2c(OC)cnc(OC)n2n1	< 1

System: Xanthium strumarium
Experiment: Post-emergence herbicidal activity against Xanthium strumarium (cocklebur) compound treated as foliar application measured after 2 weeks
Type: functional
Settings: not given
How it was run: as §1

SMILES	GR80 [ppm]
COc1ncc(F)c2nc(NS(=O)(=O)c3c(Cl)cccc3Cl)nn12	19
COc1cccc(C(F)(F)F)c1S(=O)(=O)Nc1nc2c(OC)cnc(OC)n2n1	<0.2
COc1cnc(OC)n2nc(NS(=O)(=O)c3cc(Cl)cc(Cl)c3)nc12	126
COc1cc2nc(NS(=O)(=O)c3c(Cl)cccc3Cl)nn2c(OC)n1	>1000
COc1ccccc1S(=O)(=O)Nc1nc2c(OC)cnc(OC)n2n1	1

System: Echinochloa crus-galli
Experiment: Post-emergence herbicidal activity against Echinochloa crus-galli (barnyard grass) compound treated as foliar application measured after 2 weeks
Type: functional
Settings: not given
How it was run: as §1

SMILES	GR80 [ppm]
COc1ncc(F)c2nc(NS(=O)(=O)c3c(Cl)cccc3Cl)nn12	>125
COc1cccc(C(F)(F)F)c1S(=O)(=O)Nc1nc2c(OC)cnc(OC)n2n1	1
COc1cnc(OC)n2nc(NS(=O)(=O)c3cc(Cl)cc(Cl)c3)nc12	>1000
COc1cc2nc(NS(=O)(=O)c3c(Cl)cccc3Cl)nn2c(OC)n1	>1000
COc1ccccc1S(=O)(=O)Nc1nc2c(OC)cnc(OC)n2n1	2

System: Alopecurus
Experiment: Post-emergence herbicidal activity against Alopecurus spp. compound treated as foliar application measured after 2 weeks
Type: functional
Settings: not given
How it was run: as §1

SMILES	GR80 [ppm]
COc1ncc(F)c2nc(NS(=O)(=O)c3c(Cl)cccc3Cl)nn12	>125
COc1cccc(C(F)(F)F)c1S(=O)(=O)Nc1nc2c(OC)cnc(OC)n2n1	1
COc1cnc(OC)n2nc(NS(=O)(=O)c3cc(Cl)cc(Cl)c3)nc12	>1000
COc1cc2nc(NS(=O)(=O)c3c(Cl)cccc3Cl)nn2c(OC)n1	>1000
COc1ccccc1S(=O)(=O)Nc1nc2c(OC)cnc(OC)n2n1	1
